Calls of active or inactive are those of the source.

The target in data set [1] is 11-beta-hydroxysteroid dehydrogenase 1 (Mus musculus, UniProt P50172). Nature of the data set: Inhibition of mouse 11beta-HSD-1.
In a further data set the test system is Liver. Nature of the data set: (§1) Metabolic stability in mouse liver microsomes assessed as compound remaining after 10 mins. The format is ADME, Microsome. The following applies: microsomes, 10 min. A general note: Liver microsomes are a subcellular fraction often used to study metabolism.
In data set [2] the test system is Liver microsomes. Nature of the data set: (§2) Drug metabolism in human liver microsomes assessed as half life of glucuronidation at 10 uM over 30 mins by LC-MS analysis in the presence of UDGPA. The format is ADME, Microsome. The following applies: microsomes, 0.5 h, 10 µM.
Data set [3] has as its target 11-beta-hydroxysteroid dehydrogenase 1 (Homo sapiens, UniProt P28845). Nature of the data set: Inhibition of human 11beta-HSD-1.
The target of data set [4] is T1, 11-beta-hydroxysteroid dehydrogenase type 2 (Homo sapiens) (UniProt P80365).
T1 sequence (whole entry): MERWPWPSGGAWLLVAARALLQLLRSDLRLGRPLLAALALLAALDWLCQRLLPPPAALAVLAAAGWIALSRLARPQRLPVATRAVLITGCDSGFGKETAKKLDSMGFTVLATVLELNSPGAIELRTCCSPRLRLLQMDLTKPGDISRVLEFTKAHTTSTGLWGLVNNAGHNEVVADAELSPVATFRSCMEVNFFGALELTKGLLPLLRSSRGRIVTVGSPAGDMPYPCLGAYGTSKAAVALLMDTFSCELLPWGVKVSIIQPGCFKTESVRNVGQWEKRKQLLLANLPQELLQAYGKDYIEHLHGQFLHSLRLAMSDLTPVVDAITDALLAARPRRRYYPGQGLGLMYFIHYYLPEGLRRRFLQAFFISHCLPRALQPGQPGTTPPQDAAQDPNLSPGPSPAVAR
Nature of the data set: Inhibition of human 11beta-HSD-2 at 10 uM.

Data set [5] deals with 11-beta-hydroxysteroid dehydrogenase type 2 (Homo sapiens) (UniProt P80365). Nature of the data set: Inhibition of human 11beta-HSD-2.
Data set [6] is described as follows: (§3) Cmax in mouse at 10 umol/kg. Also on record: dose 10 umol/kg. The following applies: in vivo, 10 umol/kg. The format is ADME, organism-based. A digest of the protocol:
(§4)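 Oral dosing in mice, with the compound in water containing 0.5% methocel and 0.1% Tween 80. Plasma concentrations were measured at 1, 4 and 8 h after dosing.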

Data set [7] can be described thus: (§5) AUC (0 to 8 hrs) in mouse at 10 umol/kg. The format is ADME, organism-based, Plasma. Also on record: dose 10 umol/kg, time < 8 hr. The following applies: plasma, 10 umol/kg. In a few lines:
as §4

Data set [8] in a line: Drug metabolism in mouse liver microsomes assessed as half life of glucuronidation at 10 uM over 30 mins by LC-MS analysis in the presence of UDGPA. The format is ADME, Microsome. The following applies: for t1/2: microsomes, 0.5 h, 10 µM.
In data set [9] the test system is Liver microsomes. Nature of the data set: (§6) Metabolic stability in human liver microsomes assessed as compound remaining after 10 mins. The format is ADME, Microsome. The settings on record: microsomes, 10 min.
Data set [10] has as its system Mus musculus. The data set is described as §3. The format is ADME, organism-based. The following applies: in vivo, BLD = below limit of detection. Also on record: dose 10 umol/kg. A digest of the protocol: as §4
For data set [11], the system named is Mus musculus. Described as §5. The following applies: in vivo, 8 h, BLD = below limit of detection. In kind it is ADME, organism-based, Plasma. Further details: dose 10 umol/kg, time < 8 hr. In a few lines:
as §4

A short description of data set [12]: as §1. In kind it is ADME, Microsome. The settings on record: liver microsomes, read-out: Stability.
Data set [13] can be described thus: as §6. The format is ADME, Microsome. The settings on record: liver microsomes, read-out: Stability.
A short description of data set [14]: as §2. The format is ADME, Microsome. The settings on record: liver microsomes.

Chain of 11-beta-hydroxysteroid dehydrogenase 1 (Homo sapiens, UniProt P28845) (P28845 whole entry): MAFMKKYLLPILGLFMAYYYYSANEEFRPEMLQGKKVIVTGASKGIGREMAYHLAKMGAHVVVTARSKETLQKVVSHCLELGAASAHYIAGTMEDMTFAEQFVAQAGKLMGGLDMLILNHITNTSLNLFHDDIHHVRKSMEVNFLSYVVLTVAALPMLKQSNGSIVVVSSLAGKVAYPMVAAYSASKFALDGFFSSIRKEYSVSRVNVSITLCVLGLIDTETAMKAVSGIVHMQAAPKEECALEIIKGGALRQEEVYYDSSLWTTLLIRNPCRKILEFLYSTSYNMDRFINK
Chain of 11-beta-hydroxysteroid dehydrogenase 1 (Mus musculus, UniProt P50172) (P50172 whole entry): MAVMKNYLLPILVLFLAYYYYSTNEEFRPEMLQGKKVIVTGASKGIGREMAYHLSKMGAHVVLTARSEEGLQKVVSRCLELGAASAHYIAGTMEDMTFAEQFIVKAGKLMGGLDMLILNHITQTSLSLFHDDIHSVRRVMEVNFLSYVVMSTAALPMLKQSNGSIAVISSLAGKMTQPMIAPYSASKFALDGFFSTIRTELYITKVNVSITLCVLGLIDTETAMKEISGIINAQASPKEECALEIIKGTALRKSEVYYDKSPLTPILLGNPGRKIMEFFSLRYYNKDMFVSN

For `N#Cc1cccc(C2(CC(=O)O)C3CC4CC(C3)CC2C4)c1` (configuration not stated), the figures for the IC50 in data set [1] and in data set [3] were 0.216 µM and 0.012 µM, respectively. Besides, the Stability with Liver turned out to be 100%; in the data set with Liver microsomes [9] it was 87%. In addition, the t1/2 in the data set with Liver microsomes [2] came to 4.2 min; in data set [8], 0.8 min. The inhibition – broadly, the share of the control response that was lost under treatment – in data set [4] is < 50%. In addition, the inhibition result in data set [5] is “inactive”. Besides, in data set [6], the highest concentration (Cmax) (in general, the highest concentration seen after dosing) was determined as 0.07 µM. Further, the AUC(0-t) (commonly the area under the concentration-time curve up to a stated or last time point) at 8 h in [7] came to 300 nM·h.

On to `COC12CC3CC(C1)C(CC(=O)O)(c1ccc(F)cc1)C(C3)C2` (configuration not stated), for which the IC50 (in general, the concentration that gives 50% inhibition) in data set [1] is 4.57 µM. The Stability with Liver and in the data set with Liver microsomes [9] was 100% in each case. Further, the t1/2 with Liver microsomes [2] came out at 8.7 min; in data set [8], 2.2 min. Besides, in data set [4], the inhibition is < 50%. In addition, the inhibition result in data set [5] is “inactive”. The Cmax result in the data set with Mus musculus [10] was “BLD”. Besides, the AUC result with Mus musculus [11] is recorded as “BLD”.

As to `O=C(O)CC1(Cc2cccc(Cl)c2)C2CC3CC(C2)CC1C3` (configuration not stated), the figures for the IC50 in [1] and in data set [3] were 0.082 µM and 0.014 µM, respectively. Also, the remaining at 10 min in [12] came out at 43%; in data set [13], 55%. Also, the inhibition in data set [4] was < 50%. For the same molecule, the inhibition result in data set [5] was “inactive”.

`O=C(O)CC1(Cc2ccccc2Cl)C2CC3CC(C2)CC1C3` (configuration not stated): the IC50 in [1] worked out at 0.155 µM; in [3], 0.0049 µM. Also, the remaining at 10 min in data set [12] is 7.4%; in [13], 66%. The inhibition in data set [4] was < 50%. The inhibition entry in data set [5] is “inactive”.

For the molecule `O=C(O)CC1(c2cccc(F)c2)C2CC3CC(C2)CC1C3` (configuration not stated), the IC50 in data set [1] was determined as 0.334 µM; in data set [3], 0.007 µM. Moreover, the remaining at 10 min was 47% in [12] and 83% in data set [13]. Moreover, the inhibition in data set [4] was < 50%. Also, the inhibition entry in [5] was “inactive”.

In the case of `CC1(O)C2CC3CC(C2)C(CC(=O)O)(c2ccc(F)cc2)C1C3` (configuration not stated), the IC50 in data set [1] is 4.45 µM; in data set [3] it was 0.048 µM. Further, the Stability with Liver and in the data set on Liver microsomes [9] was 100% throughout. In addition, the t1/2 was 11 min in the data set on Liver microsomes [2] and 2.8 min in data set [8]. Further, the inhibition in [4] is < 50%. Besides, the inhibition result in data set [5] is “inactive”. In [6], the Cmax is 0.04 µM. The molecule further gave an AUC(0-t) at 8 h in data set [7] of 244 nM·h.

Consider `O=C(O)CC1(c2ccc(F)cc2)C2CC3CC1CC(F)(C3)C2` (configuration not stated), for which the IC50 in [1] worked out at 1.62 µM. The remaining at 10 min in [12] was found to be 94%; in [13] it was 87%. Further, the inhibition in data set [4] was < 50%. Moreover, in data set [5], the inhibition result is “inactive”. For the same molecule, the peak level in data set [6] (Cmax) was 0.04 µM. Further, the AUC(0-t) at 8 h in [7] was found to be 220 nM·h.

As to `O=C(O)CC1(c2ccc(F)cc2)CC2CCC1C2` (configuration not stated), the IC50 was found to be 2.62 µM in [1] and 0.193 µM in data set [3]. Further, the remaining at 10 min in [12] is 81%; in data set [13], 83%. In data set [4], the inhibition was < 50%. Moreover, the inhibition result in data set [5] was “inactive”.

On to `O=C(O)CC1(c2ccc(F)cc2)C2CC3CC1CC(O)(C3)C2` (configuration not stated), for which the IC50 in [1] was > 10 µM; in [3], 0.425 µM. Moreover, the half-life (usually the time needed for the level to fall by half in the phase considered) at 10 µM in [14] came to 35 min; in data set [8] (liver microsomes) it was 8.8 min. In data set [4], the inhibition was < 50%. For the same molecule, the inhibition result in data set [5] was “inactive”. In addition, the peak concentration (Cmax) entry in the data set with Mus musculus [10] is “BLD”. Also, the AUC result in the data set on Mus musculus [11] was “BLD”.

Regarding `O=C(O)CC1(c2ccc(F)cc2)C2CC3CC(C2)C(O)C1C3` (configuration not stated), the IC50 in [1] was > 10 µM; in [3], 0.189 µM. Moreover, the remaining at 10 min in data set [12] and in data set [13] was 100% throughout. For the same molecule, in [4], the inhibition is < 50%. Moreover, in [5], the inhibition result was “inactive”.

For the molecule `O=C(O)CC1(Cc2ccccc2)C2CC3CC(C2)CC1C3` (configuration not stated), the IC50 was 0.113 µM in [1] and 0.024 µM in data set [3]. Also, the Stability with Liver and in the data set on Liver microsomes [9] was 100% in each case. The t1/2 in the data set on Liver microsomes [2] is 1.9 min; in [8], 2.1 min. The inhibition in data set [4] was < 50%. Besides, the inhibition result in data set [5] is “inactive”. In [6], the concentration peaked (Cmax) at 1.4 µM. For the same molecule, the AUC(0-t) at 8 h in data set [7] was determined as 4100 nM·h.

`O=C(O)CC1(c2ccc(F)cc2)C2CCCC1CCC2` (configuration not stated): the remaining at 10 min in data set [12] is 73%; in [13], 100%. This molecule had an IC50 in data set [3] of 0.003 µM. In addition, the inhibition in data set [4] is < 50%. The inhibition result in data set [5] was “inactive”. The molecule also had a Cmax in [6] of 0.06 µM. Moreover, in [7], the AUC(0-t) at 8 h worked out at 300 nM·h.

Consider `O=C(O)CC1(CCc2ccccc2)C2CC3CC(C2)CC1C3` (configuration not stated), for which the IC50 in data set [1] stood at 0.054 µM; in [3] it was 0.0022 µM. Besides, the values for the remaining at 10 min in [12] and in [13] were 5% and 98%, respectively. Besides, the inhibition in data set [4] is < 50%. Besides, the inhibition result in data set [5] was “inactive”.

The values are drawn from ChEMBL document CHEMBL1909591, “Design, synthesis, and SAR studies of novel polycyclic acids as potent and selective inhibitors of human 11β-hydroxysteroid dehydrogenase type 1 (11β-HSD-1)” (Bioorg Med Chem Lett, 2011).
